According to publication PMC7359938 (Clinical and Translational Science, 2020):

Assays:
[1] = Safety and tolerability evaluation; format: in vivo, human
How it was run: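 Fasted healthy men and women (21) received a single oral 25 mg dose with 250 mL water in a double-blind two-period crossover (5-day inpatient stays, ≥7-day washout). Safety covered everyone given at least one dose. Twelve-lead ECG was taken predose and at 1, 2 and 24 h. Hematology, serum chemistry and urinalysis were done at admission and at ~24 and 72 h after ≥10 h fasting. Results were summarized by treatment.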

[2] = test system: VMAT2; settings: in vitro, rats; ref Teva Pharmaceuticals, data on file; cited from earlier work
[3] = pivotal randomized controlled study; cited from earlier work
[4] = cited from earlier work
[5] = Study AUS‐SD‐809‐CTP‐06, single 25 mg dose

## COc1cc2c(cc1OC)[C@H]1CC(=O)[C@H](CC(C)C)CN1CC2 (racemic) [Tetrabenazine, cis‐rac –1,3,4,6,7,11b‐hexahydro‐9,10‐dimethoxy‐3‐(2‐methylpropyl)2H‐benzo[a]quinolizin‐2‐one]
[1]; Study AUS‐SD‐809‐CTP‐06
  Reported events of dizziness: three
[1]; [5]
  Number of subjects with at least one treatment‐emergent adverse event (TEAE): 9
  Percentage of subjects with at least one treatment‐emergent adverse event (TEAE): 45%
  Subjects with headache: 15%
  Subjects with nausea: 15%
  Subjects with somnolence: 10%
[1]; both studies, incl. 14C‐labeled analogues
  Tolerability of single doses: well‐tolerated
[1]; either study
  Serious or severe TEAEs: no serious or severe TEAEs
[1]; following either treatment
  Clinical laboratory assessments, vital signs parameters, ECG measurements, physical examinations: no clinically significant findings
[2]
  Effect of deuteration on binding to VMAT2: did not change the binding
[3]
  Patients requiring dose reduction for intolerability: 44%
[4]
  BDDCS classification: Class II
